# Calls of active or inactive are those of the source. The rule behind the calls is not given here.
# Tests used:
# [1] = target: Glutamate [NMDA] receptor (Homo sapiens) (UniProt Q05586+Q12879+Q13224+O15399+O60391+Q14957+Q8TCU5); assay: Displacement of [3H]CGP39653 from human NMDAR at 25 nM by scintillation counting analysis; assay type: protein-complex assay
# Outline: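 NMDA receptor binding with [3H]CGP39653 (5 nM) as radioligand, test compound at 25 nM; displacement read by scintillation counting and reported as % inhibition of control specific binding.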
# [2] = target: T1, Sigma non-opioid intracellular receptor 1 (Homo sapiens, UniProt Q99720); assay: Displacement of [3H]-(+)-pentazocine from sigma 1 receptor (unknown origin) at 25 nM by scintillation counting analysis; settings: filed as agonist
# T1 sequence (Q99720 whole entry): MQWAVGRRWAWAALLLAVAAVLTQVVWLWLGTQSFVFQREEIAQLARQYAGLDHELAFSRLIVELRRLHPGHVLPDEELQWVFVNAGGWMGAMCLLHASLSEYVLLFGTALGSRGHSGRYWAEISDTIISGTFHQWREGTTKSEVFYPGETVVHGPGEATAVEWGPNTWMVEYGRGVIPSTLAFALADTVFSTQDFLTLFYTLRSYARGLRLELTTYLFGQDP
# Outline: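 Single-concentration screen at 25 nM test compound against [3H](+)pentazocine (15 nM) at S1R; scintillation counting; result given as % inhibition of control specific binding, i.e. 100 minus measured/control specific binding ×100.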
# [3] = Selectivity index, ratio of Ki for sigma 2 receptor (unknown origin) to Ki for sigma 1 receptor (unknown origin)
# [4] = target: Sigma intracellular receptor 2 (Homo sapiens, UniProt Q5BJF2); assay: Binding affinity to sigma 2 receptor (unknown origin) assessed as inhibition constant
# Sigma intracellular receptor 2, sequence (Q5BJF2 whole entry): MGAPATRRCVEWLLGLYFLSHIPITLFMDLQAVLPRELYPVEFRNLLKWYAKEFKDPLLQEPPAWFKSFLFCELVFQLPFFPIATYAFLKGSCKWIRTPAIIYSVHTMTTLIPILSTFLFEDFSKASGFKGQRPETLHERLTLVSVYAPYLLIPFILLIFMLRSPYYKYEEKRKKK
# Outline: (§1)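 Radioligand displacement at S1R with [3H](+)pentazocine (15 nM) and at S2R with [3H]DTG (25 nM); S2R assay includes 1 μM cold (+)pentazocine to mask S1R sites. Bound radioactivity counted by scintillation. IC50 and Hill slope from non-linear Hill fit of competition curves; Ki by Cheng–Prusoff using radioligand concentration and KD from Scatchard plot.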
# [5] = target: T1, Sigma non-opioid intracellular receptor 1; assay: Binding affinity to sigma 1 receptor (unknown origin) assessed as inhibition constant; outline: as §1
# [6] = test system: PC-12; assay: Neuroprotective activity in rat PC12 cells assessed as induction of NGF-mediated neurite outgrowth at 0.5 uM in presence of NE-100 by neurite outgrowth assay; assay type: functional, cell-based
# Outline: (§2)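 PC12 cells stimulated with NGF (2.5 nM) and treated with compound up to 5 μM, alone or after pre-treatment with S1R antagonist NE-100 (3 μM); read-out is percentage of cells bearing neurite sprouts; mean ± SEM of three independent experiments.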
# [7] = test system: PC-12; assay: Neuroprotective activity in rat PC12 cells assessed as induction of NGF-mediated neurite outgrowth at 0.5 uM by neurite outgrowth assay (Rvb=26 +/- 4%); assay type: functional; outline: as §2
# [8] = test system: SH-SY5Y; assay: Neuroprotective activity in human SH-SY5Y cells assessed as prevention of NMDA induced cytotoxicity by measuring cell viability at 0.1 to 0.5 uM incubated for 24 hrs in presence of NMDA by MTT assay; assay type: functional, cell-based; settings: dose 0.1-0.5 µM
# Outline: (§3)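 SH-SY5Y cells (~7000/well) co-incubated 24 h at 37 °C in 2% FBS medium with toxic stimulus (NMDA 250 μM or oligomycin 2.5 μM) plus compound at 0.1–5 μM. Viability by MTT, expressed as % of control.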
# [9] = Cytotoxicity against human SH-SY5Y cells assessed as reduction in cell viability incubated for 72 hrs by MTT assay; assay type: toxicity, cell-based
# Outline: (§4)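 SH-SY5Y cells kept in DMEM/10% FBS, 2 mM glutamine, 37 °C, 5% CO2; ~7000 cells/well, after 1 day given compound (six concentrations, 0.1–100 μM; DMSO stocks 10 mM) in 2% FBS medium for 72 h. MTT (0.5% w/v, 2 h), formazan dissolved in DMSO, absorbance read; triplicates, % of untreated control.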
# [10] = test system: SH-SY5Y; assay: Cytotoxicity against human SH-SY5Y cells assessed as reduction in cell viability at 5 uM incubated for 72 hrs by MTT assay; assay type: toxicity, cell-based; outline: as §4
# [11] = test system: SH-SY5Y; assay: Neuroprotective activity in human SH-SY5Y cells assessed as prevention of NMDA induced cytotoxicity by measuring cell viability at 1 to 5 uM incubated for 24 hrs in presence of NMDA by MTT assay; assay type: functional, cell-based; settings: dose 1-5 µM; outline: as §3
SMILES,Ratio Ki [3],Ki [4],Ki [5],other results
c1ccc(CN2CCN(CCCOC3CCCCC3)CC2)cc1,–,–,–,Activity [1]: < 11.9%; Activity [2]: > 95%
COc1ccc(CCN2CCN(CCCc3ccccc3)CC2)cc1OC [[11C]SA4503],–,63 nM,–,–
CN(C)CC1CCOC1(c1ccccc1)c1ccccc1 (configuration not stated) [BLARCAMESINE],–,–,6.3 nM,–
C[C@H](CCN1CCCCC1)c1ccc(-c2ccccc2)cc1,–,–,–,Activity [6]: inactive; Activity [7]: 36%
c1ccc(CN2CCN(CCSc3ccccc3)CC2)cc1,–,–,–,Activity [1]: < 11.9%; Activity [2]: > 95%
c1ccc(CN2CCN(CC3COC4(CCCCC4)O3)CC2)cc1 (configuration not stated),47,35 nM,0.74 nM,–
c1ccc(CN2CCN(CCCSC3CCCCC3)CC2)cc1,–,–,–,Activity [1]: < 11.9%; Activity [2]: > 95%
CC12CC3CC(C)(C1)CC(N)(C3)C2 [MEMANTINE],–,–,–,Activity [8]: Active; CC50 at 72 h [9]: 98000 nM; Activity [10]: 70%; Activity [11]: inactive

# Second part, led by results:
Ratio Ki [3],Ki [4],Ki [5],SMILES,other results
43,–,–,c1ccc(CN2CCN(CC3CSCS3)CC2)cc1 (configuration not stated),–
24,12 nM,0.5 nM,CC1(C)SCC(CN2CCC(Cc3ccccc3)CC2)S1 (configuration not stated),–
70,91 nM,1.3 nM,c1ccc(CN2CCN(CC3CSC4(CCCCC4)O3)CC2)cc1 (configuration not stated),–
0.4,5 nM,12 nM,c1ccc(CC2CCN(CC3CSC4(CCCCC4)S3)CC2)cc1 (configuration not stated),–
